This note sets out measurements from ChEMBL document CHEMBL2062465, “Sesquiterpenoids from Incarvillea arguta: absolute configuration and biological evaluation” (J Nat Prod, 2012).

Activity calls are given as the source filed them. No cut-off for these calls is given here. Peptide text beside a SMILES is read from it. * marks the point of attachment. Cbz = O=C(OCc1ccccc1)*

For series [1], the system named is RAW264.7. Kind of series: Antiinflammatory activity in mouse RAW264.7 cells assessed as inhibition of LPS-stimulated NO production after 18 hrs by Griess reagent method. The following applies: RAW264.7, 18 h. The series is classed as functional, cell-based. The procedure, abridged: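 NO release measured in LPS-stimulated RAW264.7 macrophages. DMSO wells were included, and MG-132 (proteasome inhibitor) served as positive control. Cell viability was checked by MTT in each experiment. IC50 was derived.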

For series [2], the system named is RAW264.7. The series is described as follows: Cytotoxicity against mouse RAW264.7 cells at 0.04 to 25 uM by MTT assay. The series is classed as cell-based. The following applies: raw264.7, 25 µM. The procedure, abridged: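 Viability of RAW264.7 macrophages was checked by MTT alongside each NO-production experiment, at 0.04, 0.2, 1, 5 and 25 μM.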
Series [3] relates to HL-60. The series is described as follows: Cytotoxicity against human HL60 cells after 48 hrs by MTT assay. The series is classed as functional, cell-based. The following applies: HL-60, 48 h. Summed up: (§1)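 MTT viability assay on human tumour lines. Adherent cells were seeded and allowed to attach 12 h before drug addition. Suspension cells were seeded immediately before dosing at (1−2) × 10^5 cells/mL. Cells were exposed to a range of concentrations for 48 h. Cisplatin and taxol were positive controls. IC50 values were calculated from viability.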

Series [4] deals with SMMC-7721. The series is described as follows: Cytotoxicity against human SMMC7721 cells after 48 hrs by MTT assay. Type of series: functional, cell-based. The following applies: SMMC-7721, 48 h. Summed up:
as §1

Series [5] concerns MCF7. The series is described as follows: Cytotoxicity against human MCF7 cells after 48 hrs by MTT assay. The following applies: MCF7, 48 h. The series is classed as functional, cell-based. The procedure, abridged:
as §1

Series [6] relates to SW480. The series is described as follows: Cytotoxicity against human SW480 cells after 48 hrs by MTT assay. The following applies: SW480, 48 h. The series is classed as functional, cell-based. Summed up: as §1
Series [7] concerns A549. Kind of series: Induction of intracellular calcium influx in human A549 cells at 10 uM after 12 hrs by fluorescence analysis. Type of series: functional, cell-based. Summed up: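 A549 cells were seeded at 0.5 × 10^4 cells/well and grown 12 h. They were loaded with Fluo-4 AM for 30 min, then washed three times with HBSS. Compounds were tested at 10 μM in Ca2+-containing HBSS. Intracellular calcium was imaged and analysed on an automated cell-based fluorescence-imaging system.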

On to `C=C(CO)[C@@H]1CC(=O)C2=CCC[C@H](C)[C@@]2(C)C1` [ARGUTOSINE B], for which the half-inhibitory concentration (IC50) in series [1] was 5700 nM; in series [3], 15.2 µM; in series [4] it was 34.1 µM; in series [5] it was 13.5 µM; in series [6], 15.6 µM. Further, the Activity result in series [2] was “Non-toxic”.

Consider `C[C@H]1CCC=C2C(=O)C=C([C@]3(CO)CC[C@@](O)(CO)C4=C3C(=O)C3=CCC[C@H](C)[C@@]3(C)C4)C[C@@]21C` [DIINCARVILONE A], for which the IC50 in series [3], in series [4], in series [5] and in series [6] was above 40 µM throughout. For the same molecule, in series [7], the result was Active.

Take `C[C@H]1CCC=C2C(=O)C=C([C@]3(CO)CC[C@](O)(CO)C4=C3C(=O)C3=CCC[C@H](C)[C@@]3(C)C4)C[C@@]21C` [DIINCARVILONE B]: the IC50 in series [3], in series [4], in series [5] and in series [6] was above 40 µM each time. The result in series [7] was Active.

Consider `C[C@H]1CCC=C2C(=O)C=C([C@]3(CO)CC[C@@H](CO)C4=C3C(=O)C3=CCC[C@H](C)[C@@]3(C)C4)C[C@@]21C` [DIINCARVILONE C], for which the half-maximal inhibitory concentration (IC50) in series [3], in series [4], in series [5] and in series [6] was above 40 µM throughout.

Consider `C[C@H]1CCC=C2C(=O)C=C([C@]3(CO)CCC(=O)C4=C3C(=O)C3=CCC[C@H](C)[C@@]3(C)C4)C[C@@]21C` [DIINCARVILONE D], for which the half-maximal inhibitory concentration (IC50) in series [3], in series [4], in series [5] and in series [6] was above 40 µM each time. The outcome in series [7] was Active.

Take `C[C@H](CO)C1=CC(=O)C2=CCC[C@H](C)[C@@]2(C)C1` [INCARVILONE A]: the half-inhibitory concentration (IC50) in series [3], in series [4], in series [5] and in series [6] was above 40 µM in each case.

Turning to `CC(C)C[C@@H](C=O)NC(=O)[C@H](CC(C)C)NC(=O)[C@H](CC(C)C)NC(=O)OCc1ccccc1` [MG-132] (Cbz-Leu-Leu-Leu-aldehyde), the concentration for half-maximal inhibition (IC50) in series [1] is 80 nM.
